Reference: ChEMBL document CHEMBL1671761, “Preclinical characterization of BI 201335, a C-terminal carboxylic acid inhibitor of the hepatitis C virus NS3-NS4A protease” (Antimicrob Agents Chemother, 2010)

Legend:
[1] = AUC (0 to infinity) in rat at 5 mg/kg, po; assay type: ADME, organism-based; parameters: time infinity, dose 5 mg/kg, route oral; details: plasma
Procedure, shortened: (§1)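 Single oral dose of 5 mg/kg in 0.5% Methocel with 0.3% Tween 80 (10 ml/kg) to fasted male animals: Sprague-Dawley rats (275-300 g, overnight fast with 10% dextrose water), rhesus monkeys, beagle dogs. Rat blood from cannulated carotid at 0-8 h, pooled from 3 rats per time point; monkey/dog n=3. Plasma solid-phase extracted, LC-MS/MS at m/z 869.3; noncompartmental analysis.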

[2] = biological target: Nitric oxide synthase, inducible (Mus musculus) (UniProt P29477); assay: Inhibition of mouse iNOS at 10 uM
[3] = species: Cavia porcellus; assay: Inhibition of guinea pig adenosine transporter at 10 uM
[4] = species: Rattus norvegicus; assay: Inhibition of rat GABA-A receptor, chloride channel at 10 uM
[5] = biological target: 72 kDa type IV collagenase (Homo sapiens) (UniProt P08253); assay: Inhibition of human MMP-2 at 10 uM
[6] = biological target: 5-hydroxytryptamine receptor 7 (Homo sapiens) (UniProt P34969); assay: Inhibition of human 5-HT7 receptor at 10 uM
[7] = biological target: Coagulation factor VII (Homo sapiens) (UniProt P08709); assay: Inhibition of human factor 7a at 10 uM
[8] = biological target: D(4) dopamine receptor (Homo sapiens) (UniProt P21917); assay: Inhibition of human dopamine receptor 4.4 at 10 uM
[9] = biological target: Histamine H3 receptor (Homo sapiens) (UniProt Q9Y5N1); assay: Inhibition of human H3 receptor at 10 uM
[10] = biological target: Caspase-4 (Homo sapiens) (UniProt P49662); assay: Inhibition of human caspase-4 at 10 uM
[11] = species: Rattus norvegicus; assay: Inhibition of rat mAChR at 10 uM
[12] = species: Rattus norvegicus; assay: Inhibition of rat glycine receptor at 10 uM
[13] = biological target: Adenosine receptor A2a (Homo sapiens) (UniProt P29274); assay: Inhibition of human adenosine A2A receptor at 10 uM
[14] = biological target: Glutamate receptor ionotropic, delta-1 (Rattus norvegicus) (UniProt Q62640); assay: Inhibition of rat glutamate receptor at 10 uM
[15] = biological target: Neutrophil collagenase (Homo sapiens) (UniProt P22894); assay: Inhibition of human MMP-8 at 10 uM
[16] = AUC (0 to infinity) in monkey at 5 mg/kg, po; assay type: ADME, organism-based, Macaca mulatta; parameters: time infinity, dose 5 mg/kg, route oral; details: rhesus monkey, plasma; procedure, shortened: as §1
[17] = biological target: Chymase (Homo sapiens) (UniProt P23946); assay: Inhibition of human chymase at 10 uM
[18] = biological target: Histamine H1 receptor (Homo sapiens) (UniProt P35367); assay: Inhibition of human H1 receptor at 10 uM
[19] = biological target: Stromelysin-1 (Homo sapiens) (UniProt P08254); assay: Inhibition of human MMP-3 at 10 uM
[20] = biological target: Plasminogen (Homo sapiens) (UniProt P00747); assay: Inhibition of human plasmin at 10 uM
[21] = biological target: Sterol O-acyltransferase 2 (Rattus norvegicus) (UniProt Q7TQM4); assay: Inhibition of rat hapatic, acyl coA cholesterol acetyltransferase at 10 uM
[22] = biological target: Collagenase 3 (Homo sapiens) (UniProt P45452); assay: Inhibition of human MMP-13 at 10 uM
[23] = species: Rattus norvegicus; assay: Inhibition of rat opiate receptor at 10 uM
[24] = biological target: Caspase-2 (Homo sapiens) (UniProt P42575); assay: Inhibition of human caspase-2 at 10 uM
[25] = biological target: Interstitial collagenase (Homo sapiens) (UniProt P03956); assay: Inhibition of human MMP-1 at 10 uM
[26] = AUC (0 to infinity) in dog at 5 mg/kg, po; assay type: ADME, organism-based, Canis lupus familiaris; parameters: time infinity, dose 5 mg/kg, route oral; details: plasma; procedure, shortened: as §1
[27] = biological target: Caspase-3 (Homo sapiens) (UniProt P42574); assay: Inhibition of human caspase-3 at 10 uM
[28] = biological target: Serine/threonine protein phosphatase PP2B-alpha catalytic subunit (Homo sapiens) (UniProt P16298); assay: Inhibition of human PP2B at 10 uM
[29] = biological target: Cathepsin G (Homo sapiens) (UniProt P08311); assay: Inhibition of human cathepsin G at 10 uM
[30] = biological target: Cathepsin D (Homo sapiens) (UniProt P07339); assay: Inhibition of human cathepsin D; details: concentration not given here
Cathepsin D (Homo sapiens), sequence (P07339 65-162 limits assumed): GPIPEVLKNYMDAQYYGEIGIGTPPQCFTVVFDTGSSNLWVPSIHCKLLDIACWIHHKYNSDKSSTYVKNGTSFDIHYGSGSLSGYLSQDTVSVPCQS
Cathepsin D (Homo sapiens), sequence (P07339 169-412 limits assumed): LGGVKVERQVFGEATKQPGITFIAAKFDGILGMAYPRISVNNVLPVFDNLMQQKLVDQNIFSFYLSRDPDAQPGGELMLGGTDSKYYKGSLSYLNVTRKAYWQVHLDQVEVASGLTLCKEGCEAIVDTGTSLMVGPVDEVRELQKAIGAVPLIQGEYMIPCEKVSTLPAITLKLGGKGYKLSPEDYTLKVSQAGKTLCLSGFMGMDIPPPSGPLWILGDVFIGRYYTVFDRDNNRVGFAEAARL

Cathepsin G (Homo sapiens), sequence (P08311 whole entry): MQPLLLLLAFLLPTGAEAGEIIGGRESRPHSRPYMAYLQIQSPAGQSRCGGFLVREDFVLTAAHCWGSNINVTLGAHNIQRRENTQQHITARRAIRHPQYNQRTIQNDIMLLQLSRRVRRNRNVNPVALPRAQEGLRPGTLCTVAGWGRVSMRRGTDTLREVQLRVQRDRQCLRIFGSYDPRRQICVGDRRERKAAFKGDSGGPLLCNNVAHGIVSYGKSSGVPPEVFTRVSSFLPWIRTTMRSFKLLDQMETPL
Histamine H1 receptor (Homo sapiens), sequence (P35367 whole entry): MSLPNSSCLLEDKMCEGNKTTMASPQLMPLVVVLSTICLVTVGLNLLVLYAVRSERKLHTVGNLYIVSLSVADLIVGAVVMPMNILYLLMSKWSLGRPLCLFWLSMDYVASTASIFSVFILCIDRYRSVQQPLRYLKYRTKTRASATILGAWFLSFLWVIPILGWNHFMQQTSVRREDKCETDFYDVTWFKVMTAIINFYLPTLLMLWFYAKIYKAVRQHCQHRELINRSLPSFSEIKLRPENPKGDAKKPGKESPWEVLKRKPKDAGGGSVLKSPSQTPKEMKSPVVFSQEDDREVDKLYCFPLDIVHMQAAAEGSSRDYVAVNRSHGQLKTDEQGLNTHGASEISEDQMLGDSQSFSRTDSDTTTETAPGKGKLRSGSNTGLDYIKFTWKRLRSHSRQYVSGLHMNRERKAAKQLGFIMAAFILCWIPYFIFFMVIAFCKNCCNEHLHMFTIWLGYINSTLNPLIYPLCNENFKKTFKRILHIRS
Adenosine receptor A2a (Homo sapiens), sequence (P29274 whole entry): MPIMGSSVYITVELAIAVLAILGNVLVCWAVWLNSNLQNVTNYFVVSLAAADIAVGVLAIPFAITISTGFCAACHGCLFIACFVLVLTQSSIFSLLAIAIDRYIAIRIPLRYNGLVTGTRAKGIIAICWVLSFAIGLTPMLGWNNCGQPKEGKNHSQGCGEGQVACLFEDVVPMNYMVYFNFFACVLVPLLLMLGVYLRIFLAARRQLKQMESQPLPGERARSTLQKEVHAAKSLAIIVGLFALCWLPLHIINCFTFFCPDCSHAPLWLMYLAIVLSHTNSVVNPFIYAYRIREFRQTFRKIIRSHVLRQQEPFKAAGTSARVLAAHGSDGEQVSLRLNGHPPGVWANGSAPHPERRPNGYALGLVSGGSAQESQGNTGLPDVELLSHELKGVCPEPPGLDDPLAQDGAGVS
5-hydroxytryptamine receptor 7 (Homo sapiens), sequence (P34969 whole entry): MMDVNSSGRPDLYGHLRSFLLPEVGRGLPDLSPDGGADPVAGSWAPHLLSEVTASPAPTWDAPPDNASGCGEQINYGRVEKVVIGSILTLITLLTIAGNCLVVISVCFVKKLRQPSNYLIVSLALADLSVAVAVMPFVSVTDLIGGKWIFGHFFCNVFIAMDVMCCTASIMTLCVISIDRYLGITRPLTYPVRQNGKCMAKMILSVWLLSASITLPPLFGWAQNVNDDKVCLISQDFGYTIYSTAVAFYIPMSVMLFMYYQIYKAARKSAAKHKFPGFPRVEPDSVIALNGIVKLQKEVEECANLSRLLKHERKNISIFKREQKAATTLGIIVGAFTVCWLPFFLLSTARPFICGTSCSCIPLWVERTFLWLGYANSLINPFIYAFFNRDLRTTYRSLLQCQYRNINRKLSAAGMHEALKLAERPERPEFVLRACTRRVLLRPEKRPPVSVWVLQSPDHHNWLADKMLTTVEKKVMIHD
Caspase-2 (Homo sapiens), sequence (P42575 170-325 limits assumed): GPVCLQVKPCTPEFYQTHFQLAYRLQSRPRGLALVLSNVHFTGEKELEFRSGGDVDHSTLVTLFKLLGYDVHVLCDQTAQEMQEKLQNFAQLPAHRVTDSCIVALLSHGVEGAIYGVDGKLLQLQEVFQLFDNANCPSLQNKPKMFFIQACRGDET
Caspase-2 (Homo sapiens), sequence (P42575 334-452 limits assumed): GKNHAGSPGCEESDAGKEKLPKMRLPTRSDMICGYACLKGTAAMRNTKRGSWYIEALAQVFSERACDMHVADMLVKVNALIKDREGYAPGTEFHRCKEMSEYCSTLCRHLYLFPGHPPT
Sterol O-acyltransferase 2 (Rattus norvegicus), sequence (Q7TQM4 whole entry): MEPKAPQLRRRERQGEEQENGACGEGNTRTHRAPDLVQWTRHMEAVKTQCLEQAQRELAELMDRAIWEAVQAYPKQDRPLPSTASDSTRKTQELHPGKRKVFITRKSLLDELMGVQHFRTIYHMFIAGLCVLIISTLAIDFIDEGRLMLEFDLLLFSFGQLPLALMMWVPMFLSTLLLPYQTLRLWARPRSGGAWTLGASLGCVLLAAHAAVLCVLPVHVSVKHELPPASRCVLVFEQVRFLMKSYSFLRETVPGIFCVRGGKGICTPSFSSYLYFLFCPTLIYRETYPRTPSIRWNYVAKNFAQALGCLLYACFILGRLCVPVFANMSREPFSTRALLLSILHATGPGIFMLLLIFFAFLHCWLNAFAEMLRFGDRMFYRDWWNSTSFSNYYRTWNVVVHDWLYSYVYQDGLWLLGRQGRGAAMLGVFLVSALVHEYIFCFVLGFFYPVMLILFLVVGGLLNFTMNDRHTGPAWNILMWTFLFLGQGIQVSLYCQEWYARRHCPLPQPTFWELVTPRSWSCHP
Coagulation factor VII (Homo sapiens), sequence (P08709 61-212 limits assumed): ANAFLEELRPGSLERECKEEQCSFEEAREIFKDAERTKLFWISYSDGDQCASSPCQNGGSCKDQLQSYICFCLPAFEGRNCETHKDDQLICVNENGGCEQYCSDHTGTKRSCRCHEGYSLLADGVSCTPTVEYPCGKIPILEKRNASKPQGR
Coagulation factor VII (Homo sapiens), sequence (P08709 213-466 limits assumed): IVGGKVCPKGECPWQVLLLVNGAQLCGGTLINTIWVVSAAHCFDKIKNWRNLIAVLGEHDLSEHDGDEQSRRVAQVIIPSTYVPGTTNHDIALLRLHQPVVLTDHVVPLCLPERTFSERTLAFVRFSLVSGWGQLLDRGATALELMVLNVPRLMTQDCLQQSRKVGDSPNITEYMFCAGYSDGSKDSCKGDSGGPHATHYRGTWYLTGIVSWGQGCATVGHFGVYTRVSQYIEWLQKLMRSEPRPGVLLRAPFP
Plasminogen (Homo sapiens), sequence (P00747 97-580 limits assumed): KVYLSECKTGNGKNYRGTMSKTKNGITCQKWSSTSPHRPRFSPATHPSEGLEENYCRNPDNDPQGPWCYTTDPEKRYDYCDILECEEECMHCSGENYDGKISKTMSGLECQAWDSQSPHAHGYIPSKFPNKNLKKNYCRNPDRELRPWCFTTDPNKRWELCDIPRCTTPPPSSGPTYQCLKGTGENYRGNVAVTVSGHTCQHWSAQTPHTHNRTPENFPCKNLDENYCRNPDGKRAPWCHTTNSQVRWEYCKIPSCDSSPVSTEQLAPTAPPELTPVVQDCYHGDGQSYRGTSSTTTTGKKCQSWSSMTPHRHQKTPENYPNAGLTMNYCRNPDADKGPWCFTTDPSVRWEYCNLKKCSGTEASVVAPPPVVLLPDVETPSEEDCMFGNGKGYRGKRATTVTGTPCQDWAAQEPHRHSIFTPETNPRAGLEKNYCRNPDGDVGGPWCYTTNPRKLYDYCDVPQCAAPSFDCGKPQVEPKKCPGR
Plasminogen (Homo sapiens), sequence (P00747 581-810 limits assumed): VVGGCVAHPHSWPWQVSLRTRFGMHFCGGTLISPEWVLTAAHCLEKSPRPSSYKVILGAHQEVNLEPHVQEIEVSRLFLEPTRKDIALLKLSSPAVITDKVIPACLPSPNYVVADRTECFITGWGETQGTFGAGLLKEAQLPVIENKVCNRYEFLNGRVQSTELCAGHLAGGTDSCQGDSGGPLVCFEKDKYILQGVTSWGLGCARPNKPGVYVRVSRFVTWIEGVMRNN
D(4) dopamine receptor (Homo sapiens), sequence (P21917 whole entry): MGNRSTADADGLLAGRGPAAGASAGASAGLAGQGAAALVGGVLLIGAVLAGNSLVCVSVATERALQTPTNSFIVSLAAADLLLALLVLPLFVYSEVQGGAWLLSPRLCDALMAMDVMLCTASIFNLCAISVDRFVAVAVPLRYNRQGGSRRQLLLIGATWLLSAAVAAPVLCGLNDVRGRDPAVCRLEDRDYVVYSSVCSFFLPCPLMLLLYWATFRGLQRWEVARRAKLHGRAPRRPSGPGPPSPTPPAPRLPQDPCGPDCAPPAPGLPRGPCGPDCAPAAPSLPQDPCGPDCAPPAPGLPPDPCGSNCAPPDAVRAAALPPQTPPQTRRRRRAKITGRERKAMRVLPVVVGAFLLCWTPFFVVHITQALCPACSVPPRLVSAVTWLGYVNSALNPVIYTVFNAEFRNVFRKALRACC
Neutrophil collagenase (Homo sapiens), sequence (P22894 101-467 limits assumed): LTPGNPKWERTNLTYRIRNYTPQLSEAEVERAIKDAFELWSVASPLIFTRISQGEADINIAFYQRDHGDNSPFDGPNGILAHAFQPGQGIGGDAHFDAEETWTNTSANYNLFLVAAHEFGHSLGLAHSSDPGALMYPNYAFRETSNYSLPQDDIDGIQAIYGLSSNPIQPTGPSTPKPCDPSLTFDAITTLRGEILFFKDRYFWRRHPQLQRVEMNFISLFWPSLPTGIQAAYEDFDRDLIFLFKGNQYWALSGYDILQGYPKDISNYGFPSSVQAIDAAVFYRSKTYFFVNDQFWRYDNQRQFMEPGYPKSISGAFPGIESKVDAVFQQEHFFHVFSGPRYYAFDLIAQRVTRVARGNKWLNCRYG

## C=C[C@@H]1C[C@]1(NC(=O)[C@@H]1C[C@@H](Oc2cc(-c3csc(NC(=O)C(C)C)n3)nc3c(Br)c(OC)ccc23)CN1C(=O)[C@@H](NC(=O)OC1CCCC1)C(C)(C)C)C(=O)O
[1]
  AUC(0-inf): 1.63 µM·h
[2]
  inhibition: 0%
[3]
  inhibition: 23%
[4]
  inhibition: 28%
[5]
  inhibition: 10%
[6]
  inhibition: 3%
[7]
  inhibition: 6%
[8]
  inhibition: 39%
[9]
  inhibition: 5%
[10]
  inhibition: 33%
[11]
  inhibition: 5%
[12]
  inhibition: 6%
[13]
  inhibition: 23%
[14]
  inhibition: 38%
[15]
  inhibition: 6%
[16]
  AUC(0-inf): 8.3 µM·h
[17]
  inhibition: 11%
[18]
  inhibition: 3%
[19]
  inhibition: 11%
[20]
  inhibition: 18%
[21]
  inhibition: 78%
[22]
  inhibition: 5%
[23]
  inhibition: 26%
[24]
  inhibition: 5%
[25]
  inhibition: 19%
[26]
  AUC(0-inf): 14 µM·h
[27]
  inhibition: 5%
[28]
  inhibition: 50%
[29]
  inhibition: 18%
[30]
  inhibition: 43%
